Common to all, as to format: functional, Homo sapiens
Experiment [1] concerns A-431. As to the kind of experiment: (§1) The compound was tested in vitro for antiproliferative activity against A431 tumor cell lines. Set-up: concentration or dose not given beside the values. In short, it runs like this: (§2)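 Human tumor cell lines were exposed to the conjugates for 24 h at 50 µg/mL. Surviving cells converted the tetrazolium salt MTT to formazan, and OD was read at 570 nm. Values are percent inhibition relative to untreated cells (0%), given as the mean ± SD of at least three parallels. The methods also list 20, 50 and 100 µg/mL and 24 or 48 h exposures.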

A further experiment concerns A2058. As to the kind of experiment: The compound was tested in vitro for antiproliferative activity against A2058 tumor cell lines. On the set-up: concentration or dose not given beside the values. In short, it runs like this:
as §2

For the next experiment, the system named is Faza 967 cell clone 2/T1. As to the kind of experiment: The compound was tested in vitro for antiproliferative activity against Faza 967 clone2/T1 tumor cell lines. Set-up: concentration or dose not given beside the values.
For another experiment, the system named is Faza 967 clone 2. As to the kind of experiment: The compound was tested in vitro for antiproliferative activity against Faza 967 clone2 tumor cell lines. On the set-up: concentration or dose not given beside the values.
A further experiment deals with HT-29. As to the kind of experiment: The compound was tested in vitro for antiproliferative activity against HT-29 tumor cell lines. On the set-up: concentration or dose not given beside the values. In short, it runs like this: as §2
Experiment [2] relates to A-431. Described as §1. In short, it runs like this: as §2
The test system of a further experiment is PC-3. As to the kind of experiment: The compound was tested in vitro for antiproliferative activity against PC3 tumor cell lines. In short, it runs like this:
as §2

A further experiment has as its system SW-620. As to the kind of experiment: The compound was tested in vitro for antiproliferative activity against […] tumor cell lines. In short, it runs like this:
as §2

In general, Inhibition refers to the percentage by which the read-out fell short of the control.

On to `CCCCCCCCCCCCCCCCC(N)C(=O)N[C@H](Cc1ccccc1)C(=O)N[C@@H](CSCNC(C)=O)C(=O)N[C@H](C(=O)N[C@H](Cc1c[nH]c2ccccc12)C(=O)N[C@@H](CCCCN)C(=O)N[C@@H](CSCNC(C)=O)C(=O)N[C@H](C(N)=O)[C@@H](C)O)c1ccc(O)cc1` (some centres not stated), for which the Inhibition in the experiment with A-431 [1] worked out at 83%; with A2058, 60%; with Faza 967 cell clone 2/T1, 88%; in the experiment with Faza 967 clone 2, 93%; in the experiment with HT-29, 20%.
On to `CCCCCCCCCCCCC(N)C(=O)N[C@H](Cc1ccccc1)C(=O)N[C@@H](CSCNC(C)=O)C(=O)N[C@H](C(=O)N[C@H](Cc1c[nH]c2ccccc12)C(=O)N[C@@H](CCCCN)C(=O)N[C@@H](CSCNC(C)=O)C(=O)N[C@H](C(=O)NC1OC(C(N)=O)C(O)C(O)C1O)[C@@H](C)O)c1ccc(O)cc1` (some centres not stated), for which the Inhibition in the experiment on A-431 [1] was found to be 10%; in the experiment with A2058, 2%; in the experiment with Faza 967 cell clone 2/T1, 17%; in the experiment on Faza 967 clone 2, 23%; with HT-29, 18%.
For the compound `CCCCCCCCC(NC(=O)[C@@H](NC(=O)[C@H](CSCNC(C)=O)NC(=O)[C@H](CCCCN)NC(=O)[C@@H](Cc1c[nH]c2ccccc12)NC(=O)[C@@H](NC(=O)[C@H](CSCNC(C)=O)NC(=O)[C@H](N)Cc1ccccc1)c1ccc(O)cc1)[C@@H](C)O)C(=O)NCC(=O)O` (some centres not stated), the Inhibition in the experiment on A-431 [1] is on record as 76%; in the experiment with A2058, 97%; with Faza 967 cell clone 2/T1, 90%; in the experiment on Faza 967 clone 2 it was 92%; with HT-29, 93%.
In the case of `CCCCCCCCC(N)C(=O)NC(CCCCCCCC)C(=O)N[C@H](Cc1ccccc1)C(=O)N[C@@H](CSCNC(C)=O)C(=O)N[C@H](C(=O)N[C@H](Cc1c[nH]c2ccccc12)C(=O)N[C@@H](CCCCN)C(=O)N[C@@H](CSCNC(C)=O)C(=O)N[C@H](C(N)=O)[C@@H](C)O)c1ccc(O)cc1` (some centres not stated), the Inhibition with A2058 was 68%; in the experiment on Faza 967 cell clone 2/T1, 95%; in the experiment with Faza 967 clone 2 it was 96%; in the experiment on HT-29, 60%.
Regarding `CC(=O)NCSC[C@H](NC(=O)[C@H](N)Cc1ccccc1)C(=O)N[C@H](C(=O)N[C@H](Cc1c[nH]c2ccccc12)C(=O)N[C@@H](CCCCN)C(=O)N[C@@H](CSCNC(C)=O)C(=O)N[C@H](C(=O)NC1OC(C(N)=O)C(O)C(O)C1O)[C@@H](C)O)c1ccc(O)cc1` (some centres not stated), the Inhibition in the experiment with A-431 [1] came out at 90%; in the experiment with A2058, 88%; in the experiment with Faza 967 cell clone 2/T1 it was 90%; in the experiment on Faza 967 clone 2, 93%; with HT-29, 85%.
In the case of `CC(=O)NCSC[C@H](NC(=O)[C@H](N)Cc1ccccc1)C(=O)N[C@H](C(=O)N[C@H](Cc1c[nH]c2ccccc12)C(=O)N[C@@H](CCCCN)C(=O)N[C@@H](CSCNC(C)=O)C(=O)N[C@H](C(N)=O)[C@@H](C)O)c1ccc(O)cc1`, the Inhibition turned out to be 34% in the experiment on A-431 [1]; 30% in the experiment on A2058; 0% in the experiment with Faza 967 cell clone 2/T1; 10% with Faza 967 clone 2; 80% in the experiment with HT-29.
With `CCCCCCCCCCC(N)C(=O)NCC(=O)NCC(=O)N[C@H](Cc1ccccc1)C(=O)N[C@H]1CSSC[C@@H](C(=O)N[C@H](C(N)=O)[C@@H](C)O)NC(=O)[C@H](CCCCN)NC(=O)[C@@H](Cc2c[nH]c3ccccc23)NC(=O)[C@H](c2ccc(O)cc2)NC1=O` (some centres not stated), the Inhibition with A-431 [1] is 48%; with A2058, 35%; in the experiment on Faza 967 cell clone 2/T1 it was 43%; with Faza 967 clone 2 it was 33%; with HT-29, 50%.
Consider `C[C@@H](O)[C@H](NC(=O)C1CSSCC(NC(=O)[C@H](N)Cc2ccccc2)C(=O)N[C@@H](c2ccc(O)cc2)C(=O)NC(Cc2c[nH]c3ccccc23)C(=O)N[C@@H](CCCCN)C(=O)N1)C(N)=O` (single isomer, unassigned), for which the Inhibition was determined as 100% in the experiment on A-431 [2]; 96% in the experiment on A2058; 100% with Faza 967 cell clone 2/T1; 100% with Faza 967 clone 2; 76% in the experiment with HT-29; 90% with PC-3. Besides, the Inhibition with SW-620 is reported as 90%.
Take `CCCCCCCCCCCCC(N[C@H](Cc1ccccc1)C(=O)N[C@@H](CSCNC(C)=O)C(=O)N[C@H](C(=O)N[C@H](Cc1c[nH]c2ccccc12)C(=O)N[C@@H](CCCCN)C(=O)N[C@@H](CSCNC(C)=O)C(=O)N[C@H](C(N)=O)[C@@H](C)O)c1ccc(O)cc1)C(=O)NC1OC(O)C(O)C(O)C1O` (some centres not stated): the Inhibition with A-431 [1] is 32%; with A2058, 62%; in the experiment with Faza 967 cell clone 2/T1, 50%; in the experiment with Faza 967 clone 2 it was 61%; in the experiment with HT-29, 39%.
Regarding `CCCCCCCCCCCCCCCCCCC(N)C(=O)N[C@H](Cc1ccccc1)C(=O)N[C@@H](CSCNC(C)=O)C(=O)N[C@H](C(=O)N[C@H](Cc1c[nH]c2ccccc12)C(=O)N[C@@H](CCCCN)C(=O)N[C@@H](CSCNC(C)=O)C(=O)N[C@H](C(N)=O)[C@@H](C)O)c1ccc(O)cc1` (some centres not stated), the Inhibition is listed as 34% with A2058, 87% in the experiment on Faza 967 cell clone 2/T1, 71% in the experiment on Faza 967 clone 2 and 50% with HT-29.
In the case of `CCCCCCCCCCCCC(NC(=O)CCC(=O)NC1OC(O)C(O)C(O)C1O)C(=O)N[C@H](Cc1ccccc1)C(=O)N[C@H]1CSSC[C@@H](C(=O)N[C@H](C(N)=O)[C@@H](C)O)NC(=O)[C@H](CCCCN)NC(=O)[C@@H](Cc2c[nH]c3ccccc23)NC(=O)[C@H](c2ccc(O)cc2)NC1=O` (some centres not stated), the Inhibition with A2058 is 100%; in the experiment with HT-29, 30%; in the experiment with PC-3, 55%.
For `CCCCCCCCCCC(N)C(=O)N[C@H](Cc1ccccc1)C(=O)N[C@@H](CSCNC(C)=O)C(=O)N[C@H](C(=O)N[C@H](Cc1c[nH]c2ccccc12)C(=O)N[C@@H](CCCCN)C(=O)N[C@@H](CSCNC(C)=O)C(=O)N[C@H](C(=O)NC1OC(C(N)=O)C(O)C(O)C1O)[C@@H](C)O)c1ccc(O)cc1` (some centres not stated), the Inhibition with A-431 [1] was 50%; in the experiment with A2058, 80%; with Faza 967 cell clone 2/T1, 29%; with Faza 967 clone 2, 19%; with HT-29 it was 36%.
With `CCCCCCCCCCC(N)C(=O)N[C@H](Cc1ccccc1)C(=O)N[C@H]1CSSC[C@@H](C(=O)N[C@H](C(N)=O)[C@@H](C)O)NC(=O)[C@H](CCCCN)NC(=O)[C@@H](Cc2c[nH]c3ccccc23)NC(=O)[C@H](c2ccc(O)cc2)NC1=O` (some centres not stated), the Inhibition in the experiment with PC-3 is listed as 5%; in the experiment with SW-620, 65%.
Regarding `CCCCCCCCC(N)C(=O)N[C@H](Cc1ccccc1)C(=O)N[C@H]1CSSC[C@@H](C(=O)N[C@H](C(N)=O)[C@@H](C)O)NC(=O)[C@H](CCCCN)NC(=O)[C@@H](Cc2c[nH]c3ccccc23)NC(=O)[C@H](c2ccc(O)cc2)NC1=O` (some centres not stated), the Inhibition in the experiment with PC-3 is recorded as 42%; in the experiment with SW-620 it was 95%.
